High-throughput results deposited in PubChem BioAssay by several laboratories.
A selection: hits, their analogues and other compounds. The true share with any hit is near 1.7%.
HTR2A ag – activates the mouse 5-HT2A serotonin receptor; CHO-K1 mHTR2A beta-arrestin complementation, luminescence; percent of 30 µM serotonin response; 360,000 compounds, 0.66% hits; activation, % at 7.6 µM; P35363;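 active means activation above a run cutoff, the mean activation of all tested compounds plus 3 SD, cut at about 14% in these data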;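 further: 0% = plate median of compound wells and 100% = 30 µM serotonin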
Target sequence (P35363 whole entry, looked up): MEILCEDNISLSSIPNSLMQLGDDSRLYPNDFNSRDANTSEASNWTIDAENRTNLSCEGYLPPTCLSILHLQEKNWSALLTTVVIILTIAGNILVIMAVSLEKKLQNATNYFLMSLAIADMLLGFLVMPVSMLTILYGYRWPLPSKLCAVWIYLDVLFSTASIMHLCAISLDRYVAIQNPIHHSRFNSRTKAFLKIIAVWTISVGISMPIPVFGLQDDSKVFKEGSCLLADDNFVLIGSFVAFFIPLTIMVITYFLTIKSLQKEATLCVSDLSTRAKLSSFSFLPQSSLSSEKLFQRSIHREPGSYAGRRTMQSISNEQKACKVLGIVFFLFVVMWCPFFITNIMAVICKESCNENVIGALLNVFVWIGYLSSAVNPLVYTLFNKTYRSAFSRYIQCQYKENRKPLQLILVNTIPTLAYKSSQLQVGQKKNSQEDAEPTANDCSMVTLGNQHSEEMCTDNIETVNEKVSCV
JMJD2C inh – blocks human GASC-1 demethylase activity; Q9H3R0; GST-JMJD2C(1-420) H3K9me3 demethylation, DELFIA europium; inhibition, % at 2.35 µM; 330,000 compounds, 0.069% hits; AID 2099;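 active means more than half of a compound's replicate wells show inhibition beyond 50%, single wells judged on their own value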;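 further: signal counts dimethyl H3K9 product captured on neutravidin plate; 0% = median of DMSO wells and 100% = 0.3 times that DMSO median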
T cell HTS – T cell immune modulators affecting CD8 T cell-vesicle binding. 2C CD8+ T cell-vesicle binding, flow cytometry; hits give low values. response (vesicle binding), % at 7 µM. 330,000 compounds, 0.068% hits. AID 2052;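 active means response, share of CD8 T cells binding vesicles, and their 90th percentile fluorescence all below set limits, cut at about 80% in these data, passing the limit was not always enough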;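 further: values below 100% mean blocked vesicle binding to the CD8+ T cells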
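Also added: QL9-peptide-loaded Drosophila micro-vesicles bearing Ld, ICAM-1 and B7-1; Test system: purified 2C TCR transgenic mouse naive CD8+ T cells; Measured by: cytometric PE anti-B7-1 and Alexa647 anti-CD8 signals after 1% paraformaldehyde fixation; Timing: binding step 1.5 h, 37 °C, antibody labelling 20 min, ice.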
PP1 inh – blocks human PP1-alpha phosphatase, a PP5 counter-screen | purified PP1alpha, OMFP fluorescence | inhibition, % at 6.7 µM | 320,000 compounds, 0.9% hits;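 active means inhibition above the mean inhibition of all tested compounds plus 3 SD, computed separately for each screening campaign, cut at about 15% in these data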
PP5 primary – blocks human protein phosphatase 5 activity. inhibition, % at 6.7 µM. P53041. 320,000 compounds, 0.18% hits. purified PP5c, OMFP substrate fluorescence;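 active means inhibition above the campaign's mean inhibition across all tested compounds plus 3 SD, cut at about 9.5% in these data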;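 further: 0% = DMSO only and 100% = 100 µM cantharidin control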
MOR ag counter – counter-screen for mouse HTR2A agonists: human mu opioid receptor agonists. U2OS OPRM1 beta-arrestin PathHunter, luminescence; DMSO 0%, DAMGO 9.3 µM 100%. 2,300 compounds, 5.3% hits. shares compounds with HTR2A ag. activation, % at 9.3 µM. AID 624380;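 active means mean activation above the mean of DMSO-only wells plus 3 SD, cut at about 0.5% in these data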
HTR2A ag conf – confirmation of mouse HTR2A serotonin receptor agonists. 2,300 compounds, 19% hits. activation, % at 7.6 µM. shares compounds with HTR2A ag. CHO-K1 PathHunter beta-arrestin recruitment, luminescence; DMSO 0%, 30 µM serotonin 100%. AID 624381;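 active means mean activation across triplicates above the hit threshold derived in the original primary screen, cut at about 15% in these data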
An asterisk follows results filed as active; i = inactive; . = no result shown.

SMILES	HTR2A ag	JMJD2C inh	T cell HTS	PP1 inh	PP5 primary	MOR ag counter	HTR2A ag conf
O=C(NCc1ccccn1)C1CC(=O)N(C2CCCC2)C1 (configuration not stated)	19.8*	5.6	315.6	7.5	2.5	-0.7	-4.2
Cc1ccc(-n2nc3c(=O)n(CCCC(=O)NCCN4CCN(C)CC4)nc(C)c3c2C)cc1	21.4*	-32.3	299.4	-0.5	-3.4	-0.5	1.0
CC1=C(C(=O)N(C)C)CC(CC(=O)NC2CCCCC2)C(=O)N1CCCN1CCCC1=O (configuration not stated)	15.5*	.	.	.	.	-0.7	-3.8
CN1C2CCC1CC(NS(=O)(=O)c1cccc(C(F)(F)F)c1)C2 (configuration not stated)	-1.0	-11.9	222.3	-1.4	0.0	.	.
O=C(CSCc1cccc(F)c1)N1CCN(c2ccccc2)CC1	-4.3	-1.3	288.9	0.4	3.0	.	.
O=C(Nc1ccccn1)c1ccc(S(=O)(=O)N2CCCCCC2)cc1	14.8*	-2.4	416.5	-6.4	1.3	-0.5	-2.5
COc1ccc(Br)cc1/C=C/c1ccc2cccc(O)c2n1	7.7	-7.0	335.2	14.6	-0.1	.	.
CCCCNC(=O)C1(C)CCC(=O)N1c1cc(C(C)(C)C)nn1C (configuration not stated)	0.1	.	.	.	.	.	.
Cc1cc(C)c2nc(NNC(=O)c3ccc(S(=O)(=O)N4CC(C)CC(C)C4)cc3)sc2c1 (configuration not stated)	62.0*	0.6	646.3	16.2*	5.1	0.1	-4.1
CCOc1cccc(CN2CCCC(C(=O)c3cc(Cl)ccc3OC)C2)c1O (configuration not stated)	23.0*	-3.8	198.6	0.6	1.3	-0.3	6.3
CCOC(=O)C1=C(COC(=O)CCc2ccccc2)NC(=O)NC1C (configuration not stated)	-1.9	3.9	392.4	-3.0	-0.8	.	.
O=C(c1cccc(C(=O)N(c2ccccn2)C2CCCCC2)c1)N(c1ccccn1)C1CCCCC1	30.3*	9.5	153.0	-2.3	3.2	0.0	53.3*
C=C(C)CSc1nc2ncccc2[nH]1	22.2*	0.4	199.0	-3.9	0.6	-0.6	-2.6
Cc1cccc2nc(COc3ccc4ccccc4c3Br)cn12	32.1*	-1.0	150.5	5.8	0.8	-0.4	11.1
COc1ccc(CN2CCN(C(=O)c3ccco3)CC2)cc1OC	32.2*	-5.9	542.8	7.4	-1.2	-0.5	82.4*
CCOC(=O)CSc1nc2ccc(NC(=O)CSc3nnnn3Cc3ccccc3)cc2s1	1.5	4.3	306.7	9.7	3.8	.	.
CCc1[nH]nc(C(=O)NC2CCCN(Cc3ccccc3F)C2)c1C (configuration not stated)	0.7	10.2	351.9	-0.5	0.9	.	.
CCCCNc1c(-c2cc3ccccc3o2)nc2nc(C)cc(C)n12	17.9*	.	.	.	.	0.8*	5.4
O=C(CSc1nc2ccc(Nc3nc(N4CCOCC4)nc(N4CCOCC4)n3)cc2s1)Nc1ccccc1F	15.5*	2.6	i	.	.	-0.3	-2.1
CN=C(c1ccc(C)cc1)n1c(=S)nc(-c2ccc(C)cc2)n(C)c1=S	15.5*	-2.0	167.8	-2.1	1.6	-0.5	-4.6
